Measured values taken from ChEMBL document CHEMBL4725371, “A Novel Redox Modulator Induces a GPX4-Mediated Cell Death That Is Dependent on Iron and Reactive Oxygen Species” (J Med Chem, 2020).
Calls of active or inactive are those of the source. The rule behind the calls is not given here.

Assays:
MIA PaCa-2 [1] = experiment: Inhibition glutathione synthesis in human MIA PaCa-2 cells at 1 to 2 uM measured after 2 to 4 hrs by GSH/GSSG-glo assay; format: functional, cell-based; conditions: dose microM 1-2, time hrs 2-4
Procedure, shortened: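 GSH/GSSG-Glo luminescent assay: 15,000–20,000 MIA PaCa-2 cells per well, attached overnight, treated 2 h and 4 h. Cells were lysed with total or oxidized glutathione reagent, then luciferin generation (30 min, room temperature) and detection reagents added. Luminescence was read after 15 min. Ratio was computed from net RLU as (total − GSSG)/(GSSG/2).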

PANC-1 = experiment: Cytotoxicity against human PANC-1 cells measured after 72 hrs by MTT assay; format: functional, cell-based; conditions: PANC-1, 72 h
Procedure, shortened: (§1)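 Cells were kept in RPMI 1640 with 10% FBS at 37 °C, 5% CO₂, under 35 passages. Cells were seeded, attached overnight and treated with compound or DMSO for 72 h. MTT was added at 0.3 mg/mL for 3 h, then dissolved in DMSO and read as absorbance at 570 nm. IC50 was fitted from the curve. Values are mean ± sd of three independent experiments.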

MIA PaCa-2 [2] = experiment: Cytotoxicity against human MIA PaCa-2 cells measured after 72 hrs by MTT assay; format: functional, cell-based; conditions: MIA PaCa-2, 72 h; procedure, shortened: as §1
BXPC-3 = experiment: Cytotoxicity against human BXPC-3 cells measured after 72 hrs by MTT assay; format: functional, cell-based; conditions: BXPC-3, 72 h; procedure, shortened: as §1
[3] = Drug level in mouse plasma treated with QD394 at 500 uM measured after 0.5 hrs by LC-MS/MS analysis
CT26 = experiment: Antitumor activity against mouse CT26 cells implanted in Balb/c mouse assessed as tumor shrinkage at 10 mg/kg, iv administered three times weekly for 17 days measured 4 hrs post-last dose; format: functional, organism-based; conditions: time 17.0 day
Procedure, shortened: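 Female Balb/c mice aged 5–6 weeks, implanted subcutaneously in right flank with 1 × 10⁶ CT-26 cells in DPBS. Dosing began 7 days later with randomisation (n = 5/group, mean tumour 97–117 mm³). IV dosing was 3 times weekly and IP dosing was given. Vehicle control given daily IP. Mice were euthanised four hours post-dose after 17 days of dosing.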

[4] = Half life in mouse liver microsomes at 10 uM in presence of NADPH by LC-MS/MS analysis; format: ADME, Microsome; conditions: microsomes, 10 µM
Procedure, shortened: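 Compound (10 μM working solution in 0.1 M phosphate buffer with 3.3 mM MgCl₂) was incubated with mouse liver microsomes and NADPH. Verapamil served as reference. Samples were taken at 0, 5, 10, 15, 30, 45 and 60 min and centrifuged at 3500 g. Supernatant was run by LC-MS/MS. t1/2 came from the slope of ln(peak area ratio) against time.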

[5] = Plasma concentration in CD-1 mouse at 10 mg/kg, ip measured after 7 hrs by LC-MS/MS analysis; format: ADME, organism-based
Procedure, shortened: (§2)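 CD-1 mice dosed IP at 10 mg/kg or PO at 20 mg/kg, n=2 per route. Blood taken with heparinized pipettes at 0.5, 2, 4 and 7 h and spun at 15,000 rpm for 10 min. Plasma stored at −80 °C, then measured by LC-MS/MS.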

[6] = Plasma concentration in CD-1 mouse at 20 mg/kg, po measured after 7 hrs by LC-MS/MS analysis; format: ADME, organism-based; procedure, shortened: as §2
[7] = Drug metabolism in CD-1 mouse plasma assessed as hydroxylation at 10 mg/kg, iv measured after 15 mins by LC-MS/MS analysis; format: ADME, organism-based; conditions: in vivo, 0.25 h
MIA PaCa-2 [8] = experiment: Cytotoxicity against human MIA PaCa-2 cells transfected with GPX4 siRNA measured after 72 hrs by MTT assay; format: functional, cell-based
MIA PaCa-2 [9] = experiment: Down regulation of PNPT1 expression in human MIA PaCa-2 cells at 3 times IC50 measured after 4 hrs by proteomics analysis; format: functional, cell-based
[10] = Drug metabolism in CD-1 mouse plasma assessed as hydroxylation at 20 mg/kg, po measured after 15 mins by LC-MS/MS analysis; format: ADME, organism-based; conditions: in vivo, 0.25 h
MIA PaCa-2 [11] = experiment: Induction of ferroptosis in human MIA PaCa-2 cells assessed as increase in lipid peroxidation measured after 24 hrs by C11-BODIPY dye based fluorescence assay; format: functional, cell-based
Procedure, shortened: (§3)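 MIA PaCa-2 cells were treated for the set time, then given 10 μM C11-BODIPY for 30 min at 37 °C and washed. Fluorescence was read at 581/591 nm (reduced dye) and 488/510 nm (oxidized dye). The intensity ratio was compared by unpaired t-test.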

MIA PaCa-2 [12] = experiment: Down regulation of LRPPRC expression in human MIA PaCa-2 cells at 3 times IC50 measured after 4 hrs by proteomics analysis; format: functional, cell-based
[13] = target: T1, Phospholipid hydroperoxide glutathione peroxidase GPX4 (Homo sapiens) (UniProt P36969); experiment: Binding affinity to GPX4 in human PANC-1 cells assessed as protein destabilization by measuring reduction in melting temperature at 100 uM measured after 1 hr by thermal shift assay; format: cell-based
T1 sequence (whole entry): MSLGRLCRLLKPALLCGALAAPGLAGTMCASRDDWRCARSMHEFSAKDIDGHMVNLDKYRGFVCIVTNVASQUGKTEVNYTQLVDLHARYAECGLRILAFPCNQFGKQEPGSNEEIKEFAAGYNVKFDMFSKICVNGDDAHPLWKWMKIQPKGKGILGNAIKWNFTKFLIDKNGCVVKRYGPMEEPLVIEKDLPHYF

MIA PaCa-2 [14] = experiment: Induction of reactive oxygen species in human MIA PaCa-2 cells at 5 to 10 uM measured after 30 mins in presence of N-acetylcysteine by CM-H2DCFDA dye based fluorescence assay; format: functional, cell-based; conditions: dose microM 5-10, time 30.0 min
Procedure, shortened: (§4)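 1.8 × 10⁴ cells per well were attached overnight, then loaded with 10 μM CM-H2DCFDA in HBSS for 40 min at 37 °C and washed. Compounds were added in HBSS. Fluorescence was read at Ex 483 / Em 530 nm. TBHP was the positive control. NAC at 3 mM was used where stated.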

[15] = Half life in human plasma at 500 uM by LC-MS/MS analysis; format: ADME, cell-free
Procedure, shortened: (§5)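 Compound (500 μM DMSO stock) was added at 1 μL per 500 μL pooled plasma. Samples were taken at 0, 0.17, 0.5, 1, 2 and 4 h and centrifuged at 3500 g for 10 min. Supernatant was run by LC-MS/MS. t1/2 came from the slope of ln(compound/internal standard peak area) against time.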

[16] = Half life in mouse plasma at 500 uM by LC-MS/MS analysis; format: ADME, cell-free; procedure, shortened: as §5
MIA PaCa-2 [17] = experiment: Induction of reactive oxygen species in human MIA PaCa-2 cells at 5 to 10 uM measured up to 4 hrs by CM-H2DCFDA dye based fluorescence assay; format: functional, cell-based; conditions: dose microM 5-10, time hrs <=4; procedure, shortened: as §4
[18] = Drug level in CD-1 mouse colon at 10 mg/kg, iv measured after 1 hr by LC-MS/MS analysis; format: ADME, organism-based; conditions: in vivo
Procedure, shortened: (§6)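 Mice received 20 mg/kg PO or 10 mg/kg IV. Organs were collected after 1 h and homogenised in five-fold dissociation solvent. Homogenate was mixed with acetonitrile and internal standard and centrifuged at 3500 g for 10 min. Supernatant was analysed by LC-MS.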

[19] = Drug level in CD-1 mouse colon at 20 mg/kg, po measured after 1 hr by LC-MS/MS analysis; format: ADME, organism-based; conditions: in vivo; procedure, shortened: as §6
MIA PaCa-2 [20] = experiment: Induction of ferroptosis in human MIA PaCa-2 cells assessed as increase in lipid peroxidation at 0.5 uM measured after 24 hrs by C11-BODIPY dye based fluorescence assay; format: functional, cell-based; procedure, shortened: as §3
MIA PaCa-2 [21] = experiment: Induction of ferroptosis in human MIA PaCa-2 cells assessed as increase in lipid peroxidation at 20 to 40 uM measured after 24 hrs by C11-BODIPY dye based fluorescence assay; format: functional, cell-based; conditions: dose microM 20-40, time 24.0 hrs
Procedure, shortened: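 MIA PaCa-2 cells (RPMI 1640, 10% FBS, 37 °C, 5% CO2) exposed to compound for the set time, then 10 μM C11-BODIPY added for 30 min at 37 °C. After two DPBS washes, read in HBSS at 581/591 nm (reduced dye) and 488/510 nm (oxidized dye); emission ratio calculated, unpaired Student's t-test.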

CCCCS(=N)(=O)CCC(N)C(=O)O (stereo not given)
inhibition (MIA PaCa-2 [1]): Active

O=C1C(Nc2ccc(-c3cc(Cl)cc(Cl)c3)cc2)=CC(=O)c2ncncc21
IC50 (PANC-1): 1.9 µM | IC50 (MIA PaCa-2 [2]): 3.1 µM | IC50 (BXPC-3): 3.3 µM

COc1c(Nc2ccc(N3CCN(C)CC3)cc2)cc(OC)c2ncncc12
Drug uptake [3]: Active

CC1=C(Nc2ccc(N3CCN(C)CC3)cc2)C(=O)c2cncnc2C1=O
Activity (CT26): Active | t1/2 [4]: 0.743 h | concentration at 7 h [5]: 6.7 ng/mL | concentration at 7 h [6]: 3.4 ng/mL | Drug metabolism [7]: Metabolite_Detected | Activity (MIA PaCa-2 [8]): inactive | Activity (MIA PaCa-2 [9]): Active | Drug metabolism [10]: Metabolite_Detected | Activity (MIA PaCa-2 [11]): Dose-dependent effect | Activity (MIA PaCa-2 [12]): Active | Activity [13]: Dose-dependent effect | Activity (MIA PaCa-2 [14]): inactive | half-life at 500 µM [15]: > 2 h | IC50 (PANC-1): 0.38 µM | IC50 (MIA PaCa-2 [2]): 3.63 µM | IC50 (BXPC-3): 0.87 µM | half-life at 500 µM [16]: > 2 h | Activity (MIA PaCa-2 [17]): Active | Drug uptake [18]: 0.3 mg/kg | Drug uptake [19]: 0.3 mg/kg

CN1CCN(c2ccc(NC3=C(SCC(N)C(=O)O)C(=O)c4ncncc4C3=O)cc2)CC1 (stereo not given)
Drug uptake [3]: Active

COC(=O)c1ccc([C@H]2c3[nH]c4ccccc4c3C[C@H](C(=O)OC)N2C(=O)CCl)cc1
Activity (MIA PaCa-2 [20]): Active

O=C1C(Nc2cccc(-c3ccccc3)c2)=CC(=O)c2ncncc21
IC50 (PANC-1): 2.3 µM | IC50 (MIA PaCa-2 [2]): 2.4 µM | IC50 (BXPC-3): 5.1 µM

CN1CCN(c2ccc(NC3=CC(=O)c4ncncc4C3=O)cc2)C(O)C1 (stereo not given)
Drug uptake [3]: Active

O=C1C(Nc2ccc(-c3ccc(Cl)cc3)cc2)=CC(=O)c2ncncc21
IC50 (PANC-1): 4.4 µM | IC50 (MIA PaCa-2 [2]): 9.7 µM | IC50 (BXPC-3): 10.1 µM

CCOc1ccccc1-n1c(C(C)N2CCN(C(=O)COc3ccc(Cl)cc3)CC2)nc2ccccc2c1=O (stereo not given)
Activity (MIA PaCa-2 [21]): Active
